Active and inactive are the calls of the source. The rule behind the calls is not given here.
Experiments:
[1] = molecular target: T1, DNA polymerase delta catalytic subunit (Homo sapiens, UniProt P28340); assay: Inhibition of human DNA polymerase delta assessed as inhibition of incorporation of dTTP into poly(dA)/oligo(dT)18 after 60 mins
T1 sequence (P28340 whole entry): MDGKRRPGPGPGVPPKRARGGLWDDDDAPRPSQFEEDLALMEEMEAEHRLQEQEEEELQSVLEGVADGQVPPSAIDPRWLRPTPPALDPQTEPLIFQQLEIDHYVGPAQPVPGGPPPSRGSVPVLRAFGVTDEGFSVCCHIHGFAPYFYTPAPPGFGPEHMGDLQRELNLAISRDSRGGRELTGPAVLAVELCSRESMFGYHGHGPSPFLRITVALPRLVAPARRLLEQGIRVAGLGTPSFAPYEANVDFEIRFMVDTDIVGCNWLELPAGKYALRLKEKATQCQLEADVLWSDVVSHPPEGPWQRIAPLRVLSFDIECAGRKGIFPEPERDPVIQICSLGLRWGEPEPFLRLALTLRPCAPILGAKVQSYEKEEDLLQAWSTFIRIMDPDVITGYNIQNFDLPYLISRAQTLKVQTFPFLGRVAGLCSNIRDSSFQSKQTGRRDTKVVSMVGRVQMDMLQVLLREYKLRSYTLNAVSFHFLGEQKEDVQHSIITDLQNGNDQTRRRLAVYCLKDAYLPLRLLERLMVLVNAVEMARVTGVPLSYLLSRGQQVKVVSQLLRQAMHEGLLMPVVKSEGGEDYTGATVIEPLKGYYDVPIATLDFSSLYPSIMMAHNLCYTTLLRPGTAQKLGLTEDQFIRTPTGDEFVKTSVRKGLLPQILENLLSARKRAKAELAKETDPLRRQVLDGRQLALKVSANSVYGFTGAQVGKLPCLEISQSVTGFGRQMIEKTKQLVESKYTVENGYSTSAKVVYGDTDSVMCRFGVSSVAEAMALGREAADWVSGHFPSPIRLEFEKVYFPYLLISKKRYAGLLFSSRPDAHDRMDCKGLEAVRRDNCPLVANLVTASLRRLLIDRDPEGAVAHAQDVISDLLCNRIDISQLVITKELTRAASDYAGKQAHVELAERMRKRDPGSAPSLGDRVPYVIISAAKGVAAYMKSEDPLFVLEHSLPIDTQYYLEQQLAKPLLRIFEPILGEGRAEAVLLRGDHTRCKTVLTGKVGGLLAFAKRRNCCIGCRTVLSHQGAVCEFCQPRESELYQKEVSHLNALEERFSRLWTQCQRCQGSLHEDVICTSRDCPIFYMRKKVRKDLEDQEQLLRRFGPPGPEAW
How it was run: (§1)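 Compound in DMSO was sonicated for 30 s, then held with enzyme (0.05 units final) at 0 °C for 10 min in 50 mM Tris-HCl pH 7.5, 1 mM DTT, 50% glycerol, 0.1 mM EDTA. The mixture was added to the standard reaction mix with poly(dA)/oligo(dT)18 (A/T = 2/1) and dTTP, 37 °C, 60 min. Activity was relative to no-inhibitor control; mean ± SE, three independent experiments.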

[2] = molecular target: DNA-directed DNA/RNA polymerase mu (Homo sapiens, UniProt Q9NP87); assay: Inhibition of human His-tagged recombinant DNA polymerase mu expressed in Escherichia coli BL21 assessed as inhibition of incorporation of dTTP into poly(dA)/oligo(dT)18 after 60 mins; how it was run: as §1
DNA polymerase kappa = molecular target: T2, DNA polymerase kappa (Homo sapiens, UniProt Q9UBT6); assay: Inhibition of human C-terminal-His6-tagged DNA polymerase kappa expressed in Escherichia coli assessed as inhibition of incorporation of dTTP into poly(dA)/oligo(dT)18 after 60 mins; how it was run: as §1
T2 sequence (Q9UBT6 whole entry): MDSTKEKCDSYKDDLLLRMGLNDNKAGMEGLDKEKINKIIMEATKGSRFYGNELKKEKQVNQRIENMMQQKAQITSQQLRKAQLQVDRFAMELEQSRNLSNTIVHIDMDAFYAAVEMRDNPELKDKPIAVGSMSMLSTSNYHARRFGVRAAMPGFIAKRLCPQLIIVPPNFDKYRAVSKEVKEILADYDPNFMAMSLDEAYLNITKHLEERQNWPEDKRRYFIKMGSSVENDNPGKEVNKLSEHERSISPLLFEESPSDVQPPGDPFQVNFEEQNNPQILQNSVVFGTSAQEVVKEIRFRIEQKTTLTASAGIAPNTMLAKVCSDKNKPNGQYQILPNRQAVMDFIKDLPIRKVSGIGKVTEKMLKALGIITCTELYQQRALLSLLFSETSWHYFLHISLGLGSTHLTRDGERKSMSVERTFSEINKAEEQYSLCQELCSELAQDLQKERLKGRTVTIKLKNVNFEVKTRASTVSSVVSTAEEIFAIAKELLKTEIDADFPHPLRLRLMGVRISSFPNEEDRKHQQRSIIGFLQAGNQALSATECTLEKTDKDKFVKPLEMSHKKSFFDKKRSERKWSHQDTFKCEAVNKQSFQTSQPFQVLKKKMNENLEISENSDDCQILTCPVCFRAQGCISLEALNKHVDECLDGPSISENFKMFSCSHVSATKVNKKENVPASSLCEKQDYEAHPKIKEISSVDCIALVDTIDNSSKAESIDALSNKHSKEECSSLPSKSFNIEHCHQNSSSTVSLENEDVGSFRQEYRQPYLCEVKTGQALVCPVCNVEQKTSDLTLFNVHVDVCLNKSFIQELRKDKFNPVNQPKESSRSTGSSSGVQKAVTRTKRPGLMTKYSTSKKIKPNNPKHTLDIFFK

[3] = system: Brassica oleracea var. botrytis; assay: Inhibition of cauliflower DNA polymerase alpha assessed as inhibition of incorporation of dTTP into activated DNA primer after 60 mins
Escherichia coli = assay: Inhibition of Escherichia coli polymerase DNA polymerase 1 Klenow fragment assessed as inhibition of incorporation of dTTP into activated DNA primer after 60 mins
HeLa = assay: Growth inhibition of human HeLa cells after 24 hrs by WST-1 assay; type: functional
How it was run: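 Cancer cells were grown in McCoy's 5A with 10% FBS and penicillin/streptomycin, 37 °C, 5% CO2. Cells were seeded at 1 × 10^4 per well, cultured 12 h, then given compound (10 mM DMSO stock diluted in medium, 0.5% DMSO) for 24 h. WST-1 was added for 4 h and absorbance read at 450/630 nm. GI50 given as mean ± SE, five independent experiments.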

[4] = Growth inhibition of HUVEC cells after 72 hrs by WST-1 assay; type: cell-based; details: human
How it was run: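 Normal cells (HDF, HUVEC) were grown in Eagle's MEM with 4.5 g/L glucose, 10% FCS, 5 mM L-glutamine and penicillin/streptomycin, 37 °C, 5% CO2. Cells were seeded at 1 × 10^4 per well, cultured 12 h, then exposed to compound (0.5% DMSO final) for 72 h. Viability was read by WST-1 at 450/630 nm. GI50 given as mean ± SE of five experiments.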

Sequence of DNA-directed DNA/RNA polymerase mu (Q9NP87 whole entry): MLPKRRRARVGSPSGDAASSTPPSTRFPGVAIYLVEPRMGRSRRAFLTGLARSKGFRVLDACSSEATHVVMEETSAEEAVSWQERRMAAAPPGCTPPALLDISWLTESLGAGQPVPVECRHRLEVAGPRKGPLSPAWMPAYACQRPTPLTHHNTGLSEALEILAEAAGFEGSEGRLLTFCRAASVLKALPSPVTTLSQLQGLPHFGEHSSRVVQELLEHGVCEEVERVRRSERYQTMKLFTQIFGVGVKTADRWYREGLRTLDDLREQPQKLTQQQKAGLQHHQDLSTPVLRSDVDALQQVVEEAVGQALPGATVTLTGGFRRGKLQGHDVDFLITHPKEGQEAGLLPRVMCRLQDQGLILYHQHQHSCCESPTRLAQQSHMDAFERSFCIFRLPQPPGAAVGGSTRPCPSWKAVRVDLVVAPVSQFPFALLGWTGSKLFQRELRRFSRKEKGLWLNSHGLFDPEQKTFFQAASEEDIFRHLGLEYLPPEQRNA

In the case of `C/C=C/C1=CC2=CC(=O)[C@@](C)(O)[C@@H](OC(=O)c3c(C)cc(O)cc3O)[C@@H]2CO1`, the IC50 [1] is reported as 68 µM, the IC50 [2] is reported as greater than 200 µM and the IC50 (DNA polymerase kappa) is reported as 59.8 µM. The inhibition [3] was “inactive”, the inhibition (Escherichia coli) was “inactive” and the GI50 (HeLa) was 68.8 µM. For the same compound, the GI50 at 72 h [4] was greater than 200 µM.
In the case of `C/C=C/C1=CC2=CC(=O)[C@@](C)(OC(=O)c3c(C)cc(O)cc3O)[C@@H](O)[C@@H]2CO1` [PINOPHILIN A], the IC50 [1] is reported as 54.5 µM, the IC50 [2] is reported as greater than 200 µM and the IC50 (DNA polymerase kappa) is reported as 48.6 µM. For the same compound, the inhibition [3] was “inactive”, the inhibition (Escherichia coli) was “inactive” and the GI50 (HeLa) was 55.6 µM. For the same compound, the GI50 at 72 h [4] was greater than 200 µM.
`Cc1cc(O)cc(O)c1C(=O)O[C@H]1[C@@H]2COC(/C=C/CO)=CC2=CC(=O)[C@@]1(C)O` [PINOPHILIN B] showed an IC50 [1] of 96.4 µM, an IC50 [2] greater than 200 µM and an IC50 (DNA polymerase kappa) of 88.9 µM. The inhibition [3] was “inactive”, the inhibition (Escherichia coli) was “inactive” and the GI50 (HeLa) was 99 µM. The GI50 at 72 h [4] was greater than 200 µM.

— ChEMBL document CHEMBL2010709, “Pinophilins A and B, inhibitors of mammalian A-, B-, and Y-family DNA polymerases and human cancer cell proliferation” (J Nat Prod, 2012)
